Source: ChEMBL document CHEMBL3585274, “Antiviral Activity of Diterpene Esters on Chikungunya Virus and HIV Replication” (J Nat Prod, 2015)

What was measured:
[1] = test system: Chikungunya virus; assay: Antiviral activity against chikungunya virus Indian ocean strain 899 infected in Vero cells assessed as virus-induced cytopathic effect after 6 to 7 days; format: functional, cell-based; details: Indian ocean strain 899, Vero
[2] = Selectivity index, CC50 for african green monkey Vero cells to EC50 for chikungunya virus Indian ocean strain 899; format: toxicity, cell-based; details: read-out: Ratio CC50/EC50
[3] = test system: Human immunodeficiency virus 1; assay: Antiviral activity against HIV1 3B infected in MT4 cells assessed as cell viability after 5 days by MTT assay; format: functional, organism-based; details: Human immunodeficiency virus 1, 3B, MT4, 120 h
In short: (§1)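 MT-4 cells ([…] cells/mL suspension) infected with HIV-1 IIIB or HIV-2 ROD at 100−300 CCID50, with mock-infected wells run in parallel. Serial 5-fold compound dilutions in triplicate wells. Viability by MTT after 5 days, absorbance at 540 and 690 nm, median OD of three wells. Median ± median absolute deviation from ≥3 independent assays.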

[4] = Selectivity index, CC50 for african green monkey Vero cells to EC50 for HIV1 3B; format: toxicity, cell-based; details: read-out: Ratio CC50/EC50
In short: (§2)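 SI = CC50 in Vero cells ÷ EC50 against HIV-1 IIIB or HIV-2 ROD. CC50 is the 50% antimetabolic concentration from MTS dose−response in Vero. EC50 is from the MT-4/MTT 5-day antiviral assay.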

[5] = test system: Human immunodeficiency virus 2; assay: Antiviral activity against HIV2 ROD infected in MT4 cells assessed as cell viability after 5 days by MTT assay; format: functional, organism-based; details: Human immunodeficiency virus 2, ISOLATE ROD, MT4, 120 h; in short: as §1
[6] = Selectivity index, CC50 for african green monkey Vero cells to EC50 for HIV2 ROD; format: toxicity, cell-based; details: read-out: Ratio CC50/EC50; in short: as §2

Row | Structure (SMILES) | EC50 [1] [nM] | selectivity ratio [2] | EC50 [3] [nM] | selectivity ratio [4] | EC50 [5] [nM] | selectivity ratio [6]
1 | CNc1ccccc1C(=O)O[C@@H]1[C@@H](C)[C@@]2(O)[C@@H](C=C(CO)C[C@]3(O)C(=O)C(C)=C[C@@H]23)[C@@H]2C(C)(C)[C@]12OC(C)=O | 15000 | 1.1 | 9 | 749 | 3000 | –
2 | CCCCCCCCCC(=O)O[C@@H]1[C@@H](C)[C@@]2(O)[C@@H](C=C(CO)C[C@]3(O)C(=O)C(C)=C[C@@H]23)[C@@H]2C(C)(C)[C@]12O | 4900 | 1.5 | 4900 | 4 | 2000 | –
3 | CCCCCCCCCC(=O)O[C@@H]1[C@@H](C)[C@@]2(O)[C@@H](C=C(CO)C[C@]3(O)C(=O)C(C)=C[C@@H]23)[C@@H]2C(C)(C)[C@]12OC(=O)CCCCCCCCC | 6 | 686 | 1.2 | 754 | 0.2 | –
4 | CCCCCCCCCCCCCC(=O)O[C@@H]1[C@@H](C)[C@@]2(O)[C@@H](C=C(C=O)C[C@]3(O)C(=O)C(C)=C[C@@H]23)[C@@H]2C(C)(C)[C@]12OC(C)=O | 700 | 5.9 | 3300 | 5 | 1200 | –
5 | CCCCCC(=O)O[C@@H]1[C@@H](C)[C@@]2(O)[C@@H](C=C(CO)C[C@]3(O)C(=O)C(C)=C[C@@H]23)[C@@H]2C(C)(C)[C@]12OC(=O)CCCCC | 3200 | 1.8 | 7 | 2890 | 1.2 | –
6 | CCCC(=O)O[C@@]12[C@H](O)[C@@H](C)[C@@]3(O)[C@@H](C=C(CO)C[C@]4(O)C(=O)C(C)=C[C@@H]34)[C@@H]1C2(C)C | 20000 | 12.3 | 122000 | > 3 | 25000 | –
7 | CCCC(=O)O[C@@H]1[C@@H](C)[C@@]2(O)[C@@H](C=C(C=O)C[C@]3(O)C(=O)C(C)=C[C@@H]23)[C@@H]2C(C)(C)[C@]12OC(=O)CCC | 13100 | 2.7 | > 20000 | – | > 35000 | –
8 | CC(=O)O[C@@]12[C@H](O)[C@@H](C)[C@@]3(O)[C@@H](C=C(CO)C[C@]4(O)C(=O)C(C)=C[C@@H]34)[C@@H]1C2(C)C | > 174000 | – | > 217000 | 1 | 101000 | –
9 | CCCCCCCCC(=O)O[C@@H]1[C@@H](C)[C@@]2(O)[C@@H](C=C(COC(=O)Cc3ccc(O)c(OC)c3)C[C@]3(O)C(=O)C(C)=C[C@@H]23)[C@@H]2C(C)(C)[C@]12OC(=O)CCCCCCCC | 600 | 3.7 | 36 | 483 | 4 | –
10 | CC(=O)O[C@@H]1[C@@H](C)[C@@]2(O)[C@@H](C=C(CO)C[C@]3(O)C(=O)C(C)=C[C@@H]23)[C@@H]2C(C)(C)[C@]12O | > 245000 | 0.8 | > 307000 | > 1 | > 307000 | –
11 | CC1=C[C@]23C(=O)[C@@H](C=C(COC(=O)c4ccccc4)[C@@H](O)[C@]2(O)[C@H]1OC(=O)c1ccccc1)[C@H]1[C@@H](C[C@H]3C)C1(C)C | 1200 | 6.4 | 27 | 3400 | 9 | –
12 | C=C(C)[C@]12C[C@@H](C)[C@@]34O[C@](Cc5ccccc5)(O[C@@H]1[C@@H]3C=C(COC(=O)Cc1ccc(O)c(OC)c1)C[C@]1(O)C(=O)C(C)=C[C@@H]41)O2 [RESINIFERATOXIN] | 1800 | 2.3 | 26000 | 8 | 22600 | –
13 | CCCC(=O)O[C@@H]1[C@@H](C)[C@@]2(O)[C@@H](C=C(CO)C[C@]3(O)C(=O)C(C)=C[C@@H]23)[C@@H]2C(C)(C)[C@]12OC(=O)CCC | 1800 | 2.1 | 79 | 3160 | 14 | –
14 | Cc1cn([C@H]2C[C@H](N=[N+]=[N-])[C@@H](CO)O2)c(=O)[nH]c1=O [ZIDOVUDINE] | – | – | 7100 | 3520 | 6000 | > 4180
15 | C/C=C(\C)C(=O)O[C@@H]1[C@@H](C)[C@@]2(O)[C@@H](C=C(CO)C[C@]3(O)C(=O)C(C)=C[C@@H]23)[C@@H]2C(C)(C)[C@]12OC(=O)CCCCCCCCC | 1100 | 3.3 | 1.5 | 600 | 0.2 | –
16 | CC(=O)O[C@@H]1[C@@H](C)[C@@]2(O)[C@@H](C=C(CO)C[C@]3(O)C(=O)C(C)=C[C@@H]23)[C@@H]2C(C)(C)[C@]12OC(C)=O | 9400 | 4.2 | 4800 | > 59 | 1000 | –
17 | CC(=O)OCC1=C[C@H]2[C@@H]3C(C)(C)[C@]3(OC(C)=O)[C@H](OC(C)=O)[C@@H](C)[C@]2(O)[C@@H]2C=C(C)C(=O)[C@@]2(O)C1 | 32600 | 2.2 | 27400 | > 9 | 6600 | –
18 | COc1cc(CC(=O)OCC2=C[C@H]3[C@@H]4C(C)(C)[C@]4(OC(C)=O)[C@H](OC(=O)Cc4ccccc4)[C@@H](C)[C@]3(O)[C@@H]3C=C(C)C(=O)[C@@]3(O)C2)ccc1O | 1700 | 14.2 | 750 | 23 | 80 | –
19 | CC(=O)O[C@@]12C[C@@H](C)[C@@]3(O)[C@@H](C=C(CO)C[C@]4(O)C(=O)C(C)=C[C@@H]34)[C@@H]1C2(C)C [PROSTRATIN] | 2700 | 22.8 | 1900 | 171 | 900 | –
20 | C/C=C(/C)C(=O)O[C@H]1C(C)=C[C@]23C(=O)[C@@H](C=C(CO)[C@@H](O)[C@]12O)[C@H]1[C@@H](C[C@H]3C)C1(C)C [INGENOL MEBUTATE] | 22900 | 2.3 | 17 | 7850 | 9 | –
21 | CCCCCCCCCC(=O)O[C@@]12[C@H](O)[C@@H](C)[C@@]3(O)[C@@H](C=C(CO)C[C@]4(O)C(=O)C(C)=C[C@@H]34)[C@@H]1C2(C)C | 2200 | 9.7 | 900 | 130 | 150 | –
22 | CCCCCCCCCCCCCC(=O)O[C@@H]1[C@@H](C)[C@@]2(O)[C@@H](C=C(CO)C[C@@]3(O)C(=O)C(C)=C[C@@H]23)[C@@H]2C(C)(C)[C@]12OC(C)=O | – | 1.9 | > 18000 | – | > 17000 | –
23 | CC1=C[C@H]2[C@@]3(O)[C@H](C)[C@@H](O)[C@]4(O)[C@H]([C@@H]3C=C(CO)C[C@]2(O)C1=O)C4(C)C [PHORBOL] | > 343000 | > 1 | > 343000 | > 1 | > 343000 | –
24 | CCCCCCCCCCCCCC(=O)O[C@@]12[C@H](O)[C@@H](C)[C@@]3(O)[C@@H](C=C(CO)C[C@]4(O)C(=O)C(C)=C[C@@H]34)[C@@H]1C2(C)C | 990 | 9 | 240 | 107 | 78 | –
25 | CCCCCCCCCCCCCC(=O)O[C@@H]1[C@@H](C)[C@@]2(O)[C@@H](C=C(CO)C[C@]3(O)C(=O)C(C)=C[C@@H]23)[C@@H]2C(C)(C)[C@]12OC(C)=O [PHORBOL MYRISTATE ACETATE] | – | 1960 | 0.9 | 220 | 0.7 | –
26 | CC(=O)OCC1=C[C@H]2[C@@H]3C(C)(C)[C@]3(OC(C)=O)[C@H](O)[C@@H](C)[C@]2(O)[C@@H]2C=C(C)C(=O)[C@@]2(O)C1 | 24600 | 1.7 | > 279000 | 1 | 243000 | –
27 | CCCCCCCCCC(=O)O[C@@H]1[C@@H](C)[C@@]2(O)[C@@H](C=C(CO)C[C@@]3(O)C(=O)C(C)=C[C@@H]23)[C@@H]2C(C)(C)[C@]12OC(=O)CCCCCCCCC | 1500 | 2.2 | > 16000 | – | > 16000 | –
28 | CC1=C[C@]23C(=O)[C@@H](C=C(CO)[C@@H](O)[C@]2(O)[C@H]1O)[C@H]1[C@@H](C[C@H]3C)C1(C)C [INGENOL] | 30100 | 4.8 | 209000 | > 2 | 131000 | –
